From ChEMBL document CHEMBL3600341, “Discovery of a series of novel compounds with moderate anti-hepatitis C virus NS3 protease activity in vitro” (Bioorg Med Chem, 2015)

Test: Inhibition of HCV NS3/4A protease using RET S1 as substrate preincubated for 10 mins followed by substrate addition measured for 30 mins by FRET analysis
Parameters: species or system Hepacivirus hominis
Method in brief: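 NS3/4A protease activity followed by intramolecular FRET with quenched-fluorogenic substrate Ac-DED(EDANS)EEAbuY[COO]ASK(DABCYL). Buffer 30 mM HEPES pH 7.5, 40% glycerol, 10 mM DTT, 2% DMSO. Ten-dose 4-fold serial dilution of compound in DMSO; 10 min preincubation, substrate added to start. Kinetic read 30 min, ex 335 nm/em 495 nm. IC50 from percent inhibition versus inhibitor concentration.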

| Compound | IC50 |
| --- | --- |
| Cc1ccc(S(=O)(=O)NC(=O)[C@H](CC(C)C)NC(=O)[C@@H]2C[C@H](n3cc(-c4ccccc4)nn3)CN2C(=O)[C@H](Cc2ccccc2)NC(=O)OC(C)(C)C)cc1 | 5.9 µM |
| CCC[C@H](NC(=O)[C@@H]1[C@H]2CCC[C@H]2CN1C(=O)[C@@H](NC(=O)[C@@H](NC(=O)c1cnccn1)C1CCCCC1)C(C)(C)C)C(=O)C(=O)NC1CC1 [TELAPREVIR] | 0.45 µM |
| O=C(N[C@H](C(=O)N1C[C@@H](n2cc(-c3ccccc3)nn2)C[C@H]1C(=O)N[C@H](Cc1ccccc1)C(=O)NS(=O)(=O)C1CC1)C1CCCCC1)OCc1ccccc1 | 4.5 µM |
| CC(C)C[C@H](NC(=O)OC(C)(C)C)C(=O)N1C[C@@H](n2cc(-c3ccccc3)nn2)C[C@H]1C(=O)N[C@H](Cc1ccccc1)C(=O)NS(=O)(=O)C1CC1 | > 100 µM |
| Cc1ccc(S(=O)(=O)NC(=O)[C@H](CC(C)C)NC(=O)[C@@H]2C[C@H](n3cc(-c4ccccc4)nn3)CN2C(=O)[C@@H](NC(=O)c2cccs2)C2CCCCC2)cc1 | 1.9 µM |
| COc1ccc(C(=O)N[C@H]2C[C@@H](C(=O)N[C@@H](CC(C)C)C(=O)NS(=O)(=O)C3CC3)N(C(=O)[C@@H](NC(=O)OC(C)(C)C)C(C)(C)C)C2)cc1 | > 100 µM |
| Cc1ccc(S(=O)(=O)NC(=O)[C@H](CC(C)C)NC(=O)[C@@H]2C[C@H](n3cc(-c4ccccc4)nn3)CN2C(=O)[C@@H](NC(=O)c2ccccc2)C2CCCCC2)cc1 | 2.5 µM |
| CC(C)C(=O)N[C@H](C(=O)N1C[C@@H](n2cc(-c3ccccc3)nn2)C[C@H]1C(=O)N[C@H](Cc1ccccc1)C(=O)NS(=O)(=O)C1CC1)C1CCCCC1 | > 100 µM |
| CC(C)(C)OC(=O)N[C@H](C(=O)N1C[C@@H](n2cc(-c3ccccc3)nn2)C[C@H]1C(=O)N[C@H](Cc1ccccc1)C(=O)NS(=O)(=O)C1CC1)C1CCCCC1 | 72 µM |
| Cc1ccc(S(=O)(=O)NC(=O)[C@H](CC(C)C)NC(=O)[C@@H]2C[C@H](n3cc(-c4ccccc4)nn3)CN2C(=O)[C@H](Cc2ccccc2)NC(=O)C(C)C)cc1 | > 100 µM |
| CC(C)(C)OC(=O)N[C@H](C(=O)N1C[C@@H](n2cc(-c3ccccc3)nn2)C[C@H]1C(=O)N[C@H](Cc1ccccc1)C(=O)NS(=O)(=O)C1CC1)C(C)(C)C | > 100 µM |
| O=C(N[C@H](C(=O)N1C[C@@H](n2cc(-c3ccccc3)nn2)C[C@H]1C(=O)N[C@H](Cc1ccccc1)C(=O)NS(=O)(=O)C1CC1)C1CCCCC1)c1ccccc1 | 7.4 µM |
| CC(C)C[C@H](NC(=O)[C@@H]1C[C@H](NC(=O)c2ccc3ccccc3c2)CN1C(=O)[C@@H](NC(=O)OC(C)(C)C)C(C)(C)C)C(=O)NS(=O)(=O)C1CC1 | > 100 µM |
| Cc1cccc(Nc2ccccc2C(=O)N[C@H]2C[C@@H](C(=O)N[C@@H](CC(C)C)C(=O)NS(=O)(=O)C3CC3)N(C(=O)[C@@H](NC(=O)OC(C)(C)C)C(C)(C)C)C2)c1C | 2.1 µM |
| CC(C)(C)OC(=O)N[C@@H](Cc1ccccc1)C(=O)N1C[C@@H](n2cc(-c3ccccc3)nn2)C[C@H]1C(=O)N[C@H](Cc1ccccc1)C(=O)NS(=O)(=O)C1CC1 | 7.1 µM |
| Cc1ccc(S(=O)(=O)NC(=O)[C@H](CC(C)C)NC(=O)[C@@H]2C[C@H](n3cc(-c4ccccc4)nn3)CN2C(=O)[C@@H](NC(=O)c2ccco2)C(C)(C)C)cc1 | 34 µM |
| Cc1ccc(S(=O)(=O)NC(=O)[C@H](CC(C)C)NC(=O)[C@@H]2C[C@H](n3cc(-c4ccccc4)nn3)CN2C(=O)[C@H](Cc2c[nH]c3ccccc23)NC(=O)OC(C)(C)C)cc1 | 5.6 µM |
| Cc1ccc(S(=O)(=O)NC(=O)[C@H](CC(C)C)NC(=O)[C@@H]2C[C@H](n3cc(-c4ccccc4)nn3)CN2C(=O)[C@@H](NC(=O)OC(C)(C)C)C(C)(C)C)cc1 | > 100 µM |
